The subject of experiment [1] is HepG2. The experiment is described as follows: Cell cycle arrest in human HepG2 cells assessed as reduction in CDK4 expression measured after 48 hrs by Western blot analysis. Format: functional, cell-based. The following applies: dose 1-10 µM. The procedure, abridged:
(§1)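 HepG2 cells treated for 48 h and lysed. Lysates cleared at 12000 rpm for 15 min and protein measured by BCA. Run on SDS-PAGE, transferred to PVDF, blocked in 5% BSA, primary antibody at 4 °C overnight, then DyLight 800 secondary. Infrared imaging and densitometry against β-actin. Mean ± SD, n=3.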

The test system of experiment [2] is HepG2. As to the kind of experiment: Antiproliferative activity against human HepG2 cells assessed as reduction in cell viability measured after 72 hrs in presence of doxorubicin by MTT assay. Format: functional, cell-based. The conditions noted are these: dose 0.0875-1.4 µM.
Experiment [3] has as its system HepG2. As to the kind of experiment: Antiproliferative activity against human HepG2 cells assessed as combination index at 0.35 uM measured after 72 hrs in presence of 0.7 uM doxorubicin by MTT assay. Format: functional.
The subject of experiment [4] is HepG2. The experiment is described as follows: Antiproliferative activity against human HepG2 cells assessed as combination index at 0.175 uM measured after 72 hrs in presence of 0.35 uM doxorubicin by MTT assay. Format: functional.
For experiment [5], the system named is HepG2. The experiment is described as follows: Induction of apoptosis in human HepG2 cells assessed as increase in Bax expression measured after 48 hrs by Western blot analysis. Format: functional, cell-based. The conditions noted are these: dose 1-10 µM. The procedure, abridged: (§2)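 Western blots for Bcl-2, Bax, cleaved caspase-3 and cleaved PARP in HepG2 cells after 48 h treatment (1, 5, 10 μM for PARP). Lysates cleared, protein quantified by BCA, run on SDS-PAGE to PVDF, blocked in 5% BSA, primary overnight at 4 °C, DyLight 800 secondary. Infrared scanning and densitometry normalized to β-actin. Mean ± SD, n=3.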

The test system of experiment [6] is HepG2. As to the kind of experiment: Antiproliferative activity against human HepG2 cells assessed as cell growth inhibition after 72 hrs by MTT assay. The following applies: HepG2, 72 h. Format: functional, cell-based. The gist of the method: (§3)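 HepG2, A549 or MDA-MB-231 cells grown in DMEM with 10% FBS and penicillin/streptomycin at 37 °C, 5% CO2. Seeded at 3×10^3 per well, left 24 h, then exposed to a range of concentrations for 72 h. MTT added for 4 h, formazan dissolved in DMSO, absorbance read at 550 nm. Mean ± SD, n=3.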

In experiment [7] the test system is HepG2. As to the kind of experiment: Cell cycle arrest in human HepG2 cells assessed as accumulation at G0/G1 phase at 10 uM measured after 48 hrs by propidium iodide staining based flow cytometry (reference value: 56.24%). Format: functional.
Experiment [8] concerns HepG2. The experiment is described as follows: Induction of apoptosis in human HepG2 cells assessed as reduction in Bcl2 expression measured after 48 hrs by Western blot analysis. Format: functional, cell-based. The following applies: dose 1-10 µM. The procedure, abridged: as §2
Experiment [9] addresses T1, Acetyl-CoA carboxylase 1 (Homo sapiens, UniProt Q13085). The experiment is described as follows: Inhibition of ACC1 in human HepG2 cells assessed as reduction in intracellular triglyceride level measured after 48 hrs by GPO-PAP method. The class given is cell-based. The following applies: dose 1-10 µM. The procedure, abridged:
(§4)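 HepG2 cells plated and exposed to the compound at several concentrations for 48 h. Cells washed with PBS, lysed in 1% Triton X-100 and spun 12000 rpm, 4 °C, 15 min. Malonyl-CoA measured by ELISA kit and triglyceride by GPO-POP kit, each normalised to BCA protein. Reported relative to control, mean ± SD, n=3.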

For another experiment, the system named is A549. As to the kind of experiment: Antiproliferative activity against human A549 cells assessed as cell growth inhibition after 72 hrs by MTT assay. The conditions noted are these: A549, 72 h. The class given is functional, cell-based. The procedure, abridged:
as §3

Another experiment concerns MDA-MB-231. The experiment is described as follows: Antiproliferative activity against human MDA-MB-231 cells assessed as cell growth inhibition at 10 uM after 72 hrs by MTT assay relative to control. The class given is functional. The conditions noted are these: read-out: GI. The gist of the method: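 Cells were DMEM/10% FBS cultures at 37 °C, 5% CO2, seeded at 3×10^3 per well and exposed for 72 h after 24 h attachment. Read-out was MTT with formazan in DMSO and absorbance at 550 nm, expressed as inhibition rate versus control.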

Experiment [10] deals with HepG2. As to the kind of experiment: Induction of apoptosis in human HepG2 cells assessed as necrotic cells at 10 uM measured after 48 hrs by Annexin V-FITC/propidium iodide staining based flow cytometry (reference value: 0.22%). The class given is functional. The gist of the method:
(§5)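 HepG2 cells incubated with the stated concentrations for 48 h, harvested, and stained with Annexin V-FITC and propidium iodide protected from light. Viable, early apoptotic, late apoptotic and necrotic fractions quantified by flow cytometry. Mean ± SD, n=3.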

The subject of experiment [11] is HepG2. As to the kind of experiment: Induction of apoptosis in human HepG2 cells assessed as late apoptotic cells at 1 uM measured after 48 hrs by Annexin V-FITC/propidium iodide staining based flow cytometry (reference value: 0.19%). Format: functional. The gist of the method: as §5
Experiment [12] has as its system HepG2. As to the kind of experiment: Antiproliferative activity against human HepG2 cells assessed as combination index at 0.7 uM measured after 72 hrs in presence of 1.4 uM doxorubicin by MTT assay. Format: functional.
The subject of experiment [13] is HepG2. As to the kind of experiment: Induction of apoptosis in human HepG2 cells assessed as early apoptotic cells at 5 uM measured after 48 hrs by Annexin V-FITC/propidium iodide staining based flow cytometry (reference value: 4.03%). Format: functional. The procedure, abridged: as §5
Experiment [14] concerns HepG2. The experiment is described as follows: Induction of apoptosis in human HepG2 cells assessed as late apoptotic cells at 10 uM measured after 48 hrs by Annexin V-FITC/propidium iodide staining based flow cytometry (reference value: 0.19%). Format: functional. The procedure, abridged: as §5
In experiment [15] the test system is HepG2. As to the kind of experiment: Antiproliferative activity against human HepG2 cells assessed as combination index at 0.0875 uM measured after 72 hrs in presence of 0.175 uM doxorubicin by MTT assay. Format: functional.
The target in experiment [16] is T1, Acetyl-CoA carboxylase 1. As to the kind of experiment: Inhibition of ACC1 in human HepG2 cells assessed as reduction in intracellular malonyl-CoA level measured after 48 hrs by ELISA. Format: cell-based. The following applies: dose 1-10 µM. The gist of the method:
as §4

The subject of experiment [17] is HepG2. As to the kind of experiment: Induction of apoptosis in human HepG2 cells assessed as late apoptotic cells at 5 uM measured after 48 hrs by Annexin V-FITC/propidium iodide staining based flow cytometry (reference value: 0.19%). The class given is functional. The gist of the method: as §5
Experiment [18] has as its system HepG2. As to the kind of experiment: Antiproliferative activity against human HepG2 cells assessed as cell viability at 0.5 uM measured after 5 days by MTT assay relative to control. Format: functional. The conditions noted are these: HepG2, 120 h, time 5 day, read-out: Activity. The procedure, abridged:
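HepG2 treated with 0.5 μM plus 0, 10 or 25 μM palmitate for 1, 3 and 5 days. Palmitate was complexed with 5% fatty-acid-free BSA from a 5 mM solution, then diluted in serum-free DMEM to final concentration. Viability (% control) by MTT. Mean ± SD, n=3.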

The target of experiment [19] is T1, Acetyl-CoA carboxylase 1. As to the kind of experiment: Inhibition of recombinant human C-terminal His-tagged ACC1 (1 to 2383 residues) expressed in baculovirus infected Sf9 insect cells preincubated for 15 mins followed by substrate addition and measured after 60 mins by ADP-glo luminescence assay. The procedure, abridged:
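Recombinant ACC1 in assay buffer preincubated with inhibitor in DMSO for 15 min at room temperature. Reaction started with substrate mixture and run 60 min at room temperature. Stopped with ADP-Glo reagent for 40 min, then detection reagent for 40 min to convert ADP to ATP, read by luminescence. Mean of two independent experiments.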

The test system of experiment [20] is HepG2. As to the kind of experiment: Induction of apoptosis in human HepG2 cells assessed as increase in PARP cleavage at 1 to 10 uM measured after 48 hrs by Western blot analysis. Format: functional, cell-based. The following applies: dose 1-10 µM. The gist of the method: as §2
The test system of experiment [21] is HepG2. As to the kind of experiment: Cell cycle arrest in human HepG2 cells assessed as reduction in CDK4 expression at 10 uM measured after 48 hrs by Western blot analysis relative to control. Format: functional. Also on record: scale not given: the % may be the effect or the level left. The gist of the method: as §1
Experiment [22] deals with HepG2. The experiment is described as follows: Cell cycle arrest in human HepG2 cells assessed as accumulation at G0/G1 phase at 5 uM measured after 48 hrs by propidium iodide staining based flow cytometry (reference value: 56.24%). Format: functional.

The structures appear in SMILES notation. Activity calls are given as the source filed them. No cut-off for these calls is given here.

Consider one molecule from ChEMBL document CHEMBL4732112, “Synthesis and in vitro evaluation of novel spiroketopyrazoles as acetyl-CoA carboxylase inhibitors and potential antitumor agents” (Eur J Med Chem, 2021).

As for `CC(C)(C)n1cc2c(n1)C(=O)CC1(CCN(C(=O)c3cc(-c4ccncc4)nc4ccccc34)CC1)O2`, the Activity result with HepG2 [1] is “Dose-dependent effect”; in the experiment with HepG2 [2], “Dose-dependent effect”; in the experiment on HepG2 [5], “Dose-dependent effect”; with HepG2 [7] it was 88.61%; in the experiment on HepG2 [8], “Dose-dependent effect”; in the experiment with HepG2 [10] it was 0.64%. The Activity stood at 12.7% with HepG2 [11]; 18.9% in the experiment with HepG2 [13]; 45.5% in the experiment with HepG2 [14]; 32.6% in the experiment on HepG2 [17]; 60.76% in the experiment on HepG2 [21]; 78.83% in the experiment with HepG2 [22]. For the same molecule, the CI in the experiment on HepG2 [3] is reported as 0.816; in the experiment on HepG2 [4] it was 0.737; with HepG2 [12], 0.599; in the experiment with HepG2 [15], 0.713. The IC50 in the experiment with HepG2 [6] amounted to 380 nM; in the experiment on A549, 550 nM; on Acetyl-CoA carboxylase 1 [19] it was 11.3 nM. For the same molecule, the inhibition entry at Acetyl-CoA carboxylase 1 [9] and on Acetyl-CoA carboxylase 1 [16] was “Dose-dependent effect” each time. For the same molecule, in the experiment on MDA-MB-231, the inhibition of growth at 10 µM was found to be 72.2%. The viability at 0.5 µM in the experiment on HepG2 [18] was 33.1%. Further, the result in the experiment on HepG2 [20] was Active.
